In ChEMBL document CHEMBL6177989, “Development of Diaryl Hydrazones for Alleviation of Mitochondrial Oxidative Stress in Preeclampsia” (2025):
Activity calls are given as the source filed them. The calls are words filed in the database; no cut-off is given here.

Tests used:
[1] = Antioxidant activity assessed as trolox equivalent of DPPH radical scavenging activity […] measured every 15 mins for 60 mins by absorbance based assay; type: functional
How it was run: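 DPPH radical scavenging by absorbance at 25 °C, compounds at 200 μM antioxidant concentration. Percent scavenging from control vs sample absorbance; 60 min value divided by 60 min Trolox value to give Trolox equivalents. Mean ± SD, four independent repeats.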

[2] = Antioxidant activity assessed as trolox equivalent of ORAC radical scavenging activity […] measured every 2 mins for 60 mins by UV-Vis / fluorescence plate reader based analysis; type: functional
How it was run: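 ORAC: fluorescein with AAPH, fluorescence read 30 times; net AUC relative to AAPH control and no-AAPH maximum. Compounds at 80 μM; Trolox calibration (3.125–100 μM) of percent scavenging vs ln concentration gives Trolox equivalent concentration. 25 °C; mean ± SD, three independent repeats.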

[3] = system: HTR-8/SVneo; experiment: Antioxidant activity in H2O2 induced human HTR-8/SVneo cells assessed as reduction in sFLT-1 protein expression at 0.1 to 50 uM preincubated for 30 mins followed by H2O2 addition and measured after 20 hrs by ELISA method; type: functional, cell-based; settings: dose 0.1-50 µM, time 20.5 hrs
How it was run: (§1)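 HTR-8/SVneo cells in RPMI with 5% FBS, 37 °C, 5% CO2, pretreated 30 min with 0.1–50 μM compound, then 100 μM H2O2 for 20 h with compound present throughout. Supernatant sFLT-1 measured by human VEGFR1 ELISA; MitoTEMPO as reference antioxidant; 5 repeat experiments.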

[4] = Antioxidant activity assessed as trolox equivalent of ABTS radical scavenging activity at […] measured up to 12 mins by absorbance based analysis; type: functional
How it was run: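 ABTS radical generated 12–24 h before assay; compounds tested at 500 μM final antioxidant concentration; absorbance read on plate reader at 25 °C. Percent scavenging standardized to Trolox scavenging to give Trolox equivalents; mean ± SD of three independent repeats.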

[5] = Antioxidant activity in H2O2 induced human HTR-8/SVneo cells assessed as reduction in sFLT-1 protein expression at 0.1 to 50 uM preincubated for 30 mins followed by H2O2 addition and measured after 20 hrs by ELISA method relative to MitoTEMPO; type: functional; set-up: scale not given: the % may be the effect or the level left; settings: dose 0.1-50 µM, time 20.5 hrs; how it was run: as §1
[6] = Antioxidant activity in H2O2 induced human HTR-8/SVneo cells assessed as reduction in mitochondrial derived ROS production at 50 uM preincubated for 30 mins followed by H2O2 addition and measured after 20 hrs by MitoSOX red staining based immunofluorescence analysis relative to control; type: functional; set-up: scale not given: the % may be the effect or the level left; settings: time 20.5 hrs
How it was run: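 HTR8 cells pretreated 30 min with 50 μM compound, then 100 μM H2O2 for 20 h. Mitochondrial superoxide imaged with MitoSOX Red by fluorescence microscopy at 20×; OD per cell surface area over 3 high-power fields per sample, n = 4 per group; median [IQR], Mann–Whitney U test.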

With `COc1ccc(/C=N/Nc2cccc(C(F)(F)F)c2)cc1OC` the Activity [1] was “Active”, the Activity [2] was “Active” and the Activity [3] was “Active”. For the same molecule, the Activity [4] was “Active” and the Activity [5] was 10%.

In the case of `COc1ccc(N/N=C/c2ccc([N+](=O)[O-])cc2)cc1`, the Activity [2] is reported as “Active”.

For `FC(F)(F)c1ccccc1N/N=C/c1c2ccccc2cc2ccccc12`, the Activity [1] was “Active”, the Activity [2] was “Weak_effect” and the Activity [4] was “Active”.

With `COc1ccc(/C(C)=N/Nc2ccccc2)c(O)c1` the Activity [1] was “Active”, the Activity [2] was “Active” and the Activity [4] was “Active”.

With `C(=N\Nc1ccccc1)/c1c[nH]c2ccccc12` the Activity [1] was “Active”, the Activity [2] was “Active” and the Activity [4] was “Active”.

With `O=[N+]([O-])c1cccc(N/N=C/c2ccc3ccccc3c2)c1` the Activity [1] was “Active”, the Activity [2] was “Weak_effect” and the Activity [4] was “Active”.

With `CN(C)c1ccc(/C=N/Nc2cccc(C(F)(F)F)c2)cc1` the Activity [1] was “Active”, the Activity [2] was “Active” and the Activity [3] was “Active”. For the same molecule, the Activity [6] was 50%, the Activity [4] was “Active” and the Activity [5] was 10%.

For `FC(F)(F)c1cccc(N/N=C/c2ccc(/C=N/Nc3cccc(C(F)(F)F)c3)cc2)c1`, the Activity [1] was “Active”, the Activity [2] was “Active” and the Activity [3] was “Active”. The Activity [4] was “Active”.

For `COc1ccc(N/N=C/c2ccc(/C=N/Nc3ccc(OC)cc3)cc2)cc1`, the Activity [1] was “Active”, the Activity [2] was “Active” and the Activity [4] was “Active”.

For `CN(C)c1ccc(/C=N/Nc2ccccc2C(F)(F)F)cc1`, the Activity [1] was “Active”, the Activity [2] was “Active” and the Activity [3] was “Active”. For the same molecule, the Activity [4] was “Active”.

For `CN(C)c1ccc(/C=N/Nc2ccc(C(F)(F)F)cc2)cc1`, the Activity [1] was “Active”, the Activity [2] was “Active” and the Activity [3] was “Active”. The Activity [4] was “Active”.

For `C/C(=N\Nc1ccccc1)c1ccc(Cl)cc1`, the Activity [1] was “Active”, the Activity [2] was “Active” and the Activity [4] was “Active”.

With `Clc1ccc(N/N=C/c2ccc3ccccc3c2)cc1` the Activity [1] was “Active” and the Activity [4] was “Active”.

With `Fc1c(F)c(F)c(/C=N/Nc2ccc(C(F)(F)F)cc2)c(F)c1F` the Activity [1] was “Active”, the Activity [2] was “Active” and the Activity [3] was “Active”. For the same molecule, the Activity [4] was “Active”.

In the case of `COc1ccc(N/N=C(\C)c2ccc([N+](=O)[O-])cc2)cc1`, the Activity [1] is reported as “Weak_effect”, the Activity [2] is reported as “Active” and the Activity [4] is reported as “Weak_effect”.

With `Cc1ccc(C)c(N/N=C/c2ccc3ccccc3c2)c1` the Activity [1] was “Active”, the Activity [2] was “Active” and the Activity [4] was “Active”.

In the case of `O=[N+]([O-])c1ccc(/C=N/Nc2cccc(C(F)(F)F)c2)cc1`, the Activity [1] is reported as “Active”, the Activity [2] is reported as “Active” and the Activity [3] is reported as “Active”. For the same molecule, the Activity [4] was “Active”.

With `COc1ccc(N/N=C/c2ccc3ccccc3c2)cc1` the Activity [1] was “Active”, the Activity [2] was “Active” and the Activity [4] was “Active”.

In the case of `C(=N\Nc1ccccc1)/c1ccc2ccccc2c1`, the Activity [1] is reported as “Active”, the Activity [2] is reported as “Active” and the Activity [4] is reported as “Active”.

For `C/C(=N\Nc1cc(C)ccc1C)c1cccc([N+](=O)[O-])c1`, the Activity [1] was “Weak_effect”, the Activity [2] was “Active” and the Activity [4] was “Weak_effect”.

In the case of `C/C(=N\Nc1cc(C)ccc1C)c1ccc([N+](=O)[O-])cc1`, the Activity [1] is reported as “Weak_effect”, the Activity [2] is reported as “Active” and the Activity [4] is reported as “Weak_effect”.

With `COc1ccc(N/N=C(\C)c2cc3ccc(OC)cc3oc2=O)cc1` the Activity [1] was “Active”, the Activity [2] was “Active” and the Activity [4] was “Active”.

With `COc1ccc(/C=N/Nc2ccc(C(F)(F)F)cc2)c(O)c1` the Activity [1] was “Active”, the Activity [2] was “Active” and the Activity [3] was “Active”. The Activity [4] was “Active”.

With `C/C(=N\Nc1ccccc1)c1ccc(C)cc1` the Activity [1] was “Active”, the Activity [2] was “Active” and the Activity [4] was “Active”.
